Measured values published in PubChem BioAssay.
Results filed as inconclusive are left out.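 How the source made its calls, unless noted: active means cell viability at or below a set limit in both duplicate runs, the limit being the all-compound median minus 4 SD (cut at about 23% in these data, passing the limit was not always enough); inconclusive means no clear call, values can overlap the other calls; inactive means the rest.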

Assays:
[1] = OD615 S. cerevisiae growth inhibition, permissive medium, pilot counter-assay, permissive growth control for S. cerevisiae lifespan shortening project (AID 705;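 active means growth inhibition above 25% in both replicates, a cutoff set 3 SD above the mean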); settings: OD615, 24 h, at 10 µM, stronger effect = higher value
Outline: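 System – S. cerevisiae with engineered DeaD lifespan system · Buffer or medium – SC raffinose/galactose permissive medium · Schedule – cells pre-grown 4 h, then 24 h compound exposure, 30 °C humidified · Technique – culture turbidity as optical density at 615 nm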

[2] = Restrictive medium S. cerevisiae growth inhibition, OD615, pilot screen of yeast lifespan reduction project, restrictive growth control (AID 706;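 active means growth inhibition above a set limit, 3 SD over mean compound inhibition, in both replicates, cut at about 43% in these data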;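 further: modified DeaD lifespan yeast strain shifted to restrictive glucose medium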); settings: OD615, 48 h, at 10 µM, stronger effect = higher value
Outline: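 Material: engineered S. cerevisiae DeaD strain / Medium: glucose-based CSMM-D restrictive medium / Compound: single dose of 10 µM compound final, 0.25% DMSO / Timing: 4 h pre-incubation, 48 h exposure at 30 °C / Technique: OD615 absorbance reading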

[3] = viability gain of MRP-1-high H69AR cells under doxorubicin, pilot screen, MRP-1 activator project, CellTiter-Glo, duplicate (AID 807;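 active means viability increase at or above a cutoff of the median across tested compounds plus 3 SD, cut at about 8.5% in these data, passing the limit was not always enough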;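 further: compound pretreatment 18-22 h then 72 h combined with doxorubicin; 0% = doxorubicin alone and 100% = vehicle without doxorubicin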); settings: H69AR viability with doxorubicin, CellTiter-Glo luminescence; at 10 µM; stronger effect = higher value
[4] = growth suppression of beta-catenin knockout HCT116, pilot screen, human colon tumor cells (AID 823); settings: CellTiter-Glo, 60 h, at 10 µM, stronger effect = lower value;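 further: 0% = wells killed by 20 µM Hyamine and 100% = untreated DMSO cell wells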
[5] = growth suppression of PTEN-deleted HCT116, pilot screen, cell-based, HCT116 clonal line, CellTiter-Glo (AID 824;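 active means viability at or below 27.92% in each of two runs, the all-compound median minus 4 SD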;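 further: 0% = 20 µM Hyamine control and 100% = vehicle cell control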); settings: 60 h, at 10 µM, stronger effect = lower value
[6] = inhibitors of the yeast RAM network, pilot screen, dse1pr::URA3 reporter, 5-FOA selection (AID 869;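 active means inhibition over a set limit, the all-compound mean plus 3 SD, in both replicate runs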;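 further: 0% = DMSO wells with no growth and 100% = 10 µM 1-NA-PP1 with full growth; RAM network block rescues cells from 5-FOA so hits raise OD615 growth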); settings: S. cerevisiae dse1pr::URA3 5-FOA growth, OD615, 2 d; at 10 µM; stronger effect = higher value; strain carries analog-sensitive mutant Cbk1 kinase
[7] = RAM signaling pathway blockade in yeast – S. cerevisiae, Pdr1DBD-CYC8 efflux-inhibited sensitized strain, primary screen (AID 1298;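 active means RAM network inhibition above 8.4% in each of two replicates, 3 SD over the compound average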;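 further: 0% = DMSO untreated cells without growth and 100% = 10 µM 1-NA-PP1 full growth; higher means more yeast growth rescued from 5-FOA killing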); settings: S. cerevisiae cbk1-as DSE1-URA3 strain, 5-FOA growth OD615, 2 d; at 50 µM; stronger effect = higher value

CCOC(=O)c1ccc2[nH]c(C)cc(=O)c2c1
inactive: growth inhibition [1] -1.86% | growth inhibition [2] 1.21% | viability increase [3] -0.4% | viability [4] 98% | viability [5] 98% | inhibition [6] 1.35% | RAM network inhibition [7] 9.46%

S=c1[nH]nc(CSc2nc3ccccc3s2)o1
inactive: growth inhibition [1] -1.19% | growth inhibition [2] 16.7% | viability increase [3] -4.34% | viability [4] 93.8% | viability [5] 99.1% | inhibition [6] 0.95% | RAM network inhibition [7] 0.83%

c1csc(Cc2nc3ccccc3[nH]2)c1
inactive: growth inhibition [1] -8.51% | growth inhibition [2] -11.8% | viability increase [3] 0.14% | viability [4] 97.8% | viability [5] 100% | inhibition [6] 2.71% | RAM network inhibition [7] -0.01%

COC(=O)C1(C)Nc2ccccc2C(=O)N1c1ccccc1C (stereo not drawn)
inactive: growth inhibition [1] -7.67% | growth inhibition [2] -8.55% | viability increase [3] -0.74% | viability [4] 104% | viability [5] 102% | inhibition [6] 2.51% | RAM network inhibition [7] 5.2%

COC(=O)Cn1c(CN2CCc3ccccc3C2)nc2c1c(=O)n(C)c(=O)n2C
inactive: growth inhibition [1] -4.78% | growth inhibition [2] 0.56% | viability increase [3] -1.18% | viability [4] 95.6% | viability [5] 96.2% | inhibition [6] 1.31% | RAM network inhibition [7] 8.74%

CCN(CC)C1=CC(=O)OC12CCCCC2
inactive: growth inhibition [1] -13.1% | growth inhibition [2] 0.735% | viability increase [3] -2.99% | viability [4] 98.5% | viability [5] 93.7% | inhibition [6] 2.08% | RAM network inhibition [7] 9.79%

Cc1cc(N2C(=O)CC(Cc3ccccc3)C2=O)no1 (stereo not drawn)
inactive: growth inhibition [1] -6.49% | growth inhibition [2] -11.5% | viability increase [3] 1.08% | viability [4] 103% | viability [5] 103% | inhibition [6] 1.55% | RAM network inhibition [7] 2.8%

CCCOc1ccc(N2C(=O)CC(N3CCC(O)(c4cccc(C(F)(F)F)c4)CC3)C2=O)cc1 (stereo not drawn)
inactive: growth inhibition [1] 1.01% | growth inhibition [2] -0.55% | viability increase [3] 2.49% | viability [4] 101% | viability [5] 103% | inhibition [6] 2.71% | RAM network inhibition [7] 5.62%

COc1ccc(N(CC(=O)N2CCc3ccccc3C2)S(=O)(=O)c2c(C)[nH]c(=O)[nH]c2=O)cc1
inactive: growth inhibition [1] -5.04% | growth inhibition [2] -13% | viability increase [3] -1.83% | viability [4] 110% | viability [5] 99.5% | inhibition [6] 2.77% | RAM network inhibition [7] 3.41%

O=C1CCC/C1=c1\s/c(=C\c2cccnc2)c(=O)n1-c1ccccc1
inactive: growth inhibition [1] -9.13% | growth inhibition [2] -8.32% | viability increase [3] -5.83% | viability [4] 103% | viability [5] 89.6% | inhibition [6] 0.465% | RAM network inhibition [7] 7.11%

CN(C(=O)c1ccccc1C(=O)c1ccccc1)C1CCS(=O)(=O)C1 (stereo not drawn)
inactive: growth inhibition [1] -8.28% | growth inhibition [2] 3.21% | viability increase [3] -1.54% | viability [4] 96.6% | viability [5] 95.4% | inhibition [6] -0.06% | RAM network inhibition [7] 1.85%

O=C(CSc1nc2c(cnn2-c2ccc(F)cc2)c(=O)[nH]1)N1CCCCCC1
inactive: growth inhibition [1] -3.72% | growth inhibition [2] -9.65% | viability increase [3] -3.34% | viability [4] 94.2% | viability [5] 93% | inhibition [6] 1.53% | RAM network inhibition [7] -0.11%

CCOC(=O)CN1Cc2cccc(C(=O)O)c2C1=O
inactive: growth inhibition [1] -13.8% | growth inhibition [2] -18.1% | viability increase [3] -0.75% | viability [4] 95.6% | viability [5] 96.3% | inhibition [6] 0.535% | RAM network inhibition [7] 1.31%

CCOc1cccc(NC(=O)c2ccc(S(=O)(=O)N(C)C)cc2)c1
inactive: growth inhibition [1] -7.19% | growth inhibition [2] -8.01% | viability increase [3] -2.48% | viability [4] 98.6% | viability [5] 92.4% | inhibition [6] 0.83% | RAM network inhibition [7] 6%

CC1CCc2nn(CC(=O)NCCC3=CCCCC3)cc2C1 (stereo not drawn)
inactive: growth inhibition [1] 4.45% | growth inhibition [2] -4.16% | viability increase [3] -1.4% | viability [4] 101% | viability [5] 94.5% | inhibition [6] 0.595% | RAM network inhibition [7] 0.3%

O=C(NCCN1CCOCC1)c1ccc2c(c1)N(Cc1ccccc1)CCS2
inactive: growth inhibition [1] -1.33% | growth inhibition [2] -3.97% | viability increase [3] -2.25% | viability [4] 93.2% | viability [5] 94.5% | inhibition [6] 1.02% | RAM network inhibition [7] 6.44%

COc1ccc(NC(=O)NCCN2CCN(c3cccc(Cl)c3)CC2)cc1
inactive: growth inhibition [1] 1.49% | growth inhibition [2] -5.71% | viability increase [3] -1.77% | viability [4] 76.9% | viability [5] 71.9% | inhibition [6] 0.88% | RAM network inhibition [7] 3.82%

COc1ccc(N2CCN(S(=O)(=O)c3ccc(OC)cc3)CC2)cc1
inactive: growth inhibition [1] -4.01% | growth inhibition [2] 3.09% | viability increase [3] -5.5% | viability [4] 99.3% | viability [5] 106% | inhibition [6] 0.885% | RAM network inhibition [7] 3.84%

CCc1ccccc1S(=O)(=O)Cc1ccc(C(=O)N2CCN(c3ccccn3)CC2)o1
inactive: growth inhibition [1] -8.76% | growth inhibition [2] -27% | viability increase [3] -3.28% | viability [4] 84.1% | viability [5] 78% | inhibition [6] 1.54% | RAM network inhibition [7] 2.4%

CCCOC(=O)c1ccc(NC(=O)c2ccoc2C)cc1
inactive: growth inhibition [1] -3.79% | growth inhibition [2] 1.33% | viability increase [3] 0.94% | viability [4] 75.5% | viability [5] 78% | inhibition [6] 2.72% | RAM network inhibition [7] 4.37%

Cc1ccc2oc(=O)n(CC(=O)O)c2c1
inactive: growth inhibition [1] -6.32% | growth inhibition [2] 5.35% | viability increase [3] -0.21% | viability [4] 98.6% | viability [5] 93.7% | inhibition [6] 1.27% | RAM network inhibition [7] -1.2%

O=C(COC(=O)C1CC(=O)N(C2CCCCC2)C1)c1ccc(F)cc1 (stereo not drawn)
inactive: growth inhibition [1] -2.56% | growth inhibition [2] 0.43% | viability increase [3] -2.49% | viability [4] 108% | viability [5] 101% | inhibition [6] 0.95% | RAM network inhibition [7] 2.97%

CCOC(=O)N1CCN(C(=O)CN(c2cc(Cl)ccc2OC)S(=O)(=O)c2ccccc2)CC1
inactive: growth inhibition [1] 6.4% | growth inhibition [2] -12% | viability increase [3] -2.13% | viability [4] 97.1% | viability [5] 84.1% | inhibition [6] 1.68% | RAM network inhibition [7] 2.07%

CCSc1nnc2c(n1)OC1(CCCC1)Nc1ccccc1-2
inactive: growth inhibition [1] -13.8% | growth inhibition [2] -3.69% | viability increase [3] -0.51% | viability [4] 97.3% | viability [5] 93.5% | inhibition [6] 1.45% | RAM network inhibition [7] 5.92%
